In the library only some 1.3% were active in any assay of this set; here they are far more common.
Xi reactivation – activators of inactive X chromosome reactivation, primary screen, imaging, XiGFP fibroblasts, GFP high-content imaging, set 2; AID 743238, 2013; activation, % at 7.58 µM; XiGFP mouse fibroblasts, % GFP-positive cells imaging, 3 d; cells co-treated with 5-aza-dC sensitizer; scaled so ellipticine positive control = 100%; 0.055% of 360,000 active;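 active = mean normalized replicate activation at least 10% and every replicate at or above 10%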;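 note: 0% = median of on-plate neutral control wells and 100% = ellipticine 6 µM median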
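Assay system: SV40-immortalized XiGFP fibroblast cells, line 68-5-11; buffer or medium: DMEM plus 5-aza-dC sensitizer; compound: one concentration, pinned; timing: compounds 3 days, fix/stain 15 min at room temperature; benchmarks: positive control ellipticine, 6 µM final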
HNF4A DNA FP – change in binding of human HNF4A to DNA, primary screen, biochemical, fluorescence polarization, FITC-DNA; Hepatocyte nuclear factor 4-alpha (Homo sapiens), P41235; 1 h; activity change, % at 10 µM; 0.3% of 360,000 active; in the data active = activity change above about 30%, passing the limit was not always enough
TPT1 inhibitor – Candida albicans TPT1 enzyme inhibitors, primary screen, biochemical, fluorescence polarization; tRNA 2'-phosphotransferase TPT1 (Candida albicans SC5314); recombinant caTPT1, FP RNA substrate dephosphorylation; inhibition, % at 5 µM; 0.81% of 300,000 active; AID 1962, 2009;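 active = inhibition above the mean of all tested compounds plus 3 SD, set per screening campaign, cut at about 24% in these data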;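 note: plate controls were DMSO alone for no effect and ferristatin control at 100 nM for full effect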
CSN inh – inhibitors of CSN-mediated cullin deneddylation, primary screen, biochemical, fluorescence polarization, uHTS; COP9 signalosome complex subunit 5 (Homo sapiens), Q92905; Purified CSN, SCF-Nedd8-OG deneddylation; inhibition, % at 12.5 µM; 0.38% of 360,000 active; AID 651999, 2013;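 active = pattern-corrected inhibition above about 35%, with an unprinted fluorescence ratio check between 0.5 and 1.5, limit read from the data, passing the limit was not always enough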;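 note: 0% = enzyme with substrate and 100% = substrate without enzyme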
Target sequence (Q92905 whole entry, looked up, one chain of several): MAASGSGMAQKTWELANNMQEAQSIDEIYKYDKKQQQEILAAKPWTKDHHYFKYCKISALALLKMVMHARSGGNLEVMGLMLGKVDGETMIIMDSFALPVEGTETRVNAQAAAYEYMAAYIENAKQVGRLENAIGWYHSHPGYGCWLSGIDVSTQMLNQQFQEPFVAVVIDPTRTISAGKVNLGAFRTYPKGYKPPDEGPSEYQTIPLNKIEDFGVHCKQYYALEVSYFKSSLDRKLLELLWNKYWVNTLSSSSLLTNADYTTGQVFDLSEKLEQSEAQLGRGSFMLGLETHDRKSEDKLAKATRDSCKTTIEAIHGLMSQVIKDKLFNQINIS
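Test system: Human Csn5 produced in HEK293T cells | Compound: 12.5 µM single point | Times: 90 min, room temperature | Signal: Fluorescence polarization readout | Read-out basis: % inhibition of substrate cleavage by Csn5 | Controls: no-enzyme wells high, enzyme-with-substrate wells low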
Rpn11 inh – Rpn11 (PSMD14) deubiquitinase inhibitors, primary screen, biochemical, fluorescence polarization, uHTS | human 26S proteasome, Ub4-pepOG fluorescence polarization; 20S core pre-blocked with epoxomicin | inhibition, % at 20 µM | 0.59% of 360,000 active | AID 588493, 2011;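 active = inhibition at 20 µM, scaled to each plate's controls, above about 33%, limit read from the data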
aDG glyco up – activators of alpha-DG glycosylation, primary screen, uHTS, Pro5-aDG cells, AlphaScreen; alpha-DG glycosylation AlphaScreen (IIH6); 0% Pro5, 100% B10-LARGE cell signal; activation, % at 10 µM; 0.22% of 360,000 active; AID 624168, 2012;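 active = activation of at least 8% versus controls, or a plate z-score of at least 8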;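 note: Pro5 are CHO cells carrying HIG-tagged alpha-DG that lacks glycosylation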
caTPT1 confirm – Candida albicans TPT1 inhibitors, confirmation, biochemical, fluorescence polarization, triplicate; inhibition, % at 5 µM; shares compounds with TPT1 inhibitor; 74% of 2,400 active; recombinant caTPT1, RNase T1 coupled;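 active = inhibition above the primary screen limit, the mean inhibition of all tested compounds plus 3 SD, cut at about 25% in these data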
RNase T1 inh – RNase T1 inhibitors, counter-screen for TPT1 inhibitor project, biochemical, fluorescence polarization | inhibition, % at 5 µM | RNase T1 cleavage, 1536-well | 83% of 2,400 active | AID 2153, 2009 | shares compounds with TPT1 inhibitor;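 active = inhibition above the solvent-only control well mean plus 3 SD, limit set per screening run, cut at about 23% in these data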;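 note: plate controls were DMSO wells with enzyme for no effect and wells without RNase T1 for full effect; inhibitors block cleavage so intact labeled substrate keeps polarization high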
Target sequence (P00651 whole entry, looked up): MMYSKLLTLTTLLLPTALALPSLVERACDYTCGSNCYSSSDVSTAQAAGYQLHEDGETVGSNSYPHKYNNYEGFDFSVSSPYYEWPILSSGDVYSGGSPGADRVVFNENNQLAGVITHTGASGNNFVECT
Numbers without * were called inactive; nt = not tested or not shown.

SMILES	Xi reactivation	HNF4A DNA FP	TPT1 inhibitor	CSN inh	Rpn11 inh	aDG glyco up	caTPT1 confirm	RNase T1 inh
CC(C)(C)OC(=O)N/N=C/c1ccc(N2CCOCC2)s1	0	42*	26*	0	nt	0	93*	105*
C[C@@H]1CCCCO[C@H](CN(C)C(=O)CCC(F)(F)F)[C@H](C)CN([C@@H](C)CO)C(=O)c2cc(NS(=O)(=O)c3ccccc3)ccc2O1	0	nt	nt	nt	nt	nt	nt	nt
CCC1=NN2C(=N)/C(=C\c3cccn3-c3ccc(Cl)cc3)C(=O)N=C2S1	0	5	4	4	22	0	nt	nt
O=C(C[C@@H]1C[C@@H]2c3cc(NC(=O)C4CCOCC4)ccc3O[C@@H]2[C@H](CO)O1)NCc1ccc2c(c1)OCO2	0	nt	nt	nt	nt	nt	nt	nt
COc1ccc(CN2C(=O)c3ccccc3C(/C=N/OCc3ccc(Cl)cc3)C2=O)cc1 (stereo unspecified)	nt	2	43*	-3	9	0	65*	75*
C#CCOCCOCCOCCNc1nc(N2CCN(C(=O)[C@H](Cc3cc4ccccc4[nH]3)n3cc([C@@H](N)C(C)CC)nn3)CC2)nc(N2CCN(C(=O)[C@H](CCCCN)n3cc([C@@H](N)CO)nn3)CC2)n1 (stereo partly specified)	nt	nt	1	nt	nt	nt	nt	nt
CCN(CC)c1ccc(/C=C2/C(=O)ON=C2C)cc1	0	9	117*	29	nt	0	132*	134*
Cc1ccc(/C=C2/NC(=O)N(Cc3ccccc3)C2=O)s1	nt	55*	88*	22	nt	0	91*	95*
C[C@H](CO)N1C[C@H](C)[C@H](CN(C)Cc2ccc3c(c2)OCO3)Oc2ccc(NC(=O)Cn3cnnn3)cc2C1=O	0	nt	nt	nt	nt	nt	nt	nt
C[C@@H]1CN([C@H](C)CO)C(=O)c2cc(NC(=O)CCCCCC(=O)Nc3ccccc3N)ccc2O[C@H]1CN(C)S(C)(=O)=O	0	nt	nt	nt	nt	nt	nt	nt
COc1ccc(CN2C(=O)Cc3c2nc(N)c2c(N)nc(N4CCCCC4)c(C#N)c32)cc1	nt	nt	31*	nt	nt	nt	58*	68*
O=C1CC(/C=C/c2ccco2)=Nc2ccccc2N1	nt	-8	-4	17	-33	0	nt	nt
O=Nc1c(O)ccc2cc(S(=O)(=O)O)ccc12	nt	-10	nt	5	-10	0	nt	nt
CCN(CC)c1ccc(N=Cc2ccc(N(CC)CC)cc2O)cc1	nt	167	63*	31	nt	0	120*	121*
CCCCNC1=CC(=O)C(NCCCC)=CC1=O	0	-4	nt	2	0	1	nt	nt
CO[C@@H]1CN(C)C(=O)c2ccc(NC(=O)C3CCCC3)cc2OC[C@@H](C)N(C(C)=O)C[C@@H]1C	1	nt	nt	nt	nt	nt	nt	nt
CC[n+]1ccc(/C=C/c2c[nH]c3ccccc23)cc1	1	83	64*	66	nt	0	60*	67*
CC(C)NC(=O)N(C)C[C@@H]1Oc2ncc(-c3cncnc3)cc2C(=O)N([C@H](C)CO)C[C@@H]1C	-1	nt	nt	nt	nt	nt	nt	nt
O=C(O)CN1C(=O)/C(=C\c2ccccc2OCc2ccc(Cl)cc2)SC1=S	0	-5	1	5	5	0	nt	nt
COc1cc(NCCCC(C)N)c2ncccc2c1 (stereo unspecified)	nt	5	nt	-12	-36	1	nt	nt
